Results on nine compounds are retold here after ChEMBL document CHEMBL1773057, “Design, synthesis and in vitro antimicrobial evaluation of novel Imidazo[1,2-a]pyridine and imidazo[2,1-b][1,3]benzothiazole motifs” (2011).

≈ marks a conversion by molar mass, not a printed value.

Type in all cases: functional
One test relates to Pseudomonas aeruginosa. In words: Antimicrobial activity against Pseudomonas aeruginosa after 24 hrs by broth microdilution method. An outline of the steps:
(§1)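 Broth microdilution. Bacteria were grown on Mueller-Hinton agar and diluted in Mueller-Hinton broth. Compounds were made as 1000 µg/mL stocks in 50% DMSO/H₂O and added to wells as two-fold dilutions starting at 500 µg/mL, then inoculated. Sealed plates were incubated at 37 °C for 24 h in a humid chamber. MIC was the lowest concentration with no visible turbidity.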
A general note: Broth dilution looks for growth in wells or tubes with falling amounts of substance.

The next test relates to Klebsiella aerogenes. Briefly: Antimicrobial activity against Enterobacter aerogenes after 24 hrs by broth microdilution method. An outline of the steps:
as §1

The next test deals with Staphylococcus aureus. Briefly: Antimicrobial activity against Staphylococcus aureus after 24 hrs by broth microdilution method. An outline of the steps:
as §1

The next test concerns Enterococcus faecalis. In words: Antimicrobial activity against Enterococcus faecalis after 24 hrs by broth microdilution method. The procedure, abridged:
as §1

Another test concerns Priestia megaterium. Briefly: Antimicrobial activity against Bacillus megaterium after 24 hrs by broth microdilution method. The procedure, abridged: as §1
The subject of another test is Candida albicans. Briefly: Antimicrobial activity against Candida albicans after 48 hrs by broth microdilution method. An outline of the steps:
(§2)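 Fungi were grown on Sabouraud dextrose agar. Inocula were prepared in Sabouraud liquid medium at 37 °C for 12 h, then diluted in RPMI-1640 with L-glutamine, MOPS-buffered at pH 7. Compounds were made as 1000 µg/mL stocks in 50% DMSO/H₂O and tested as two-fold dilutions from 500 µg/mL. Sealed plates were incubated at 37 °C for 48 h in a humid chamber. MIC was the lowest concentration without visible turbidity.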

The subject of another test is Candida parapsilosis. In words: Antimicrobial activity against Candida parapsilosis after 48 hrs by broth microdilution method. The conditions noted are these: Lodderomyces parapsilosis. An outline of the steps: as §2
The next test concerns Aspergillus flavus. In words: Antimicrobial activity against Aspergillus flavus after 48 hrs by broth microdilution method. The procedure, abridged:
as §2

The subject of the next test is Nannizzia gypsea. Briefly: Antimicrobial activity against Microsporum gypseum after 48 hrs by broth microdilution method. An outline of the steps:
as §2

Another test has as its system Escherichia coli. Briefly: Antimicrobial activity against Escherichia coli after 24 hrs by broth microdilution method. The procedure, abridged: as §1

For orientation: MIC means the lowest concentration that inhibits growth of the organism. Low readings indicate greater potency, high ones weaker potency. Regarding `Cc1ccc2ncc(-c3nc4sc5cc(F)ccc5n4c3Nc3ccc(F)cc3)cc2c1`, the MIC came out at 9.66 µg/mL (≈ 21.8 µM) in the test on Pseudomonas aeruginosa; 9.57 µg/mL (≈ 21.6 µM) against Klebsiella aerogenes; 8.63 µg/mL (≈ 19.5 µM) against Staphylococcus aureus; 9.45 µg/mL (≈ 21.4 µM) in the test with Enterococcus faecalis; 18.6 µg/mL (≈ 42.1 µM) with Priestia megaterium; 12.2 µg/mL (≈ 27.5 µM) in the test on Candida albicans. Further, the MIC against Candida parapsilosis was 14.4 µg/mL (≈ 32.6 µM); in the test with Aspergillus flavus it was 13.4 µg/mL (≈ 30.2 µM); in the test on Nannizzia gypsea it was 18.4 µg/mL (≈ 41.6 µM); against Escherichia coli, 10.4 µg/mL (≈ 23.5 µM).
On to `Fc1ccc(Nc2c(-c3c[nH]c4ccc(Br)cc34)nc3sc4cc(F)ccc4n23)cc1`, for which the MIC in the test on Pseudomonas aeruginosa was found to be 0.53 µg/mL (≈ 1.07 µM); in the test with Klebsiella aerogenes, 0.32 µg/mL (≈ 0.646 µM); against Staphylococcus aureus it was 0.18 µg/mL (≈ 0.363 µM); in the test with Enterococcus faecalis it was 0.87 µg/mL (≈ 1.76 µM); against Priestia megaterium, 1.69 µg/mL (≈ 3.41 µM); against Candida albicans it was 2.23 µg/mL (≈ 4.5 µM). Further, the MIC with Candida parapsilosis was 2.32 µg/mL (≈ 4.68 µM); in the test on Aspergillus flavus, 2.13 µg/mL (≈ 4.3 µM); in the test with Nannizzia gypsea, 3.15 µg/mL (≈ 6.36 µM); in the test on Escherichia coli it was 0.44 µg/mL (≈ 0.888 µM).
As for `Cc1ccc(-c2nnc(-c3ccc4nc(-c5c[nH]c6ccc(Br)cc56)c(Nc5ccc(F)cc5)n4c3)o2)cc1`, the MIC with Pseudomonas aeruginosa came out at 5.64 µg/mL (≈ 9.73 µM); with Klebsiella aerogenes, 4.42 µg/mL (≈ 7.63 µM); in the test on Staphylococcus aureus, 3.13 µg/mL (≈ 5.4 µM); with Enterococcus faecalis it was 7.56 µg/mL (≈ 13 µM); against Priestia megaterium it was 6.44 µg/mL (≈ 11.1 µM); in the test on Candida albicans it was 11.6 µg/mL (≈ 20.1 µM). In addition, the MIC against Candida parapsilosis came to 10.4 µg/mL (≈ 18 µM); in the test on Aspergillus flavus, 6.55 µg/mL (≈ 11.3 µM); against Nannizzia gypsea, 13.4 µg/mL (≈ 23.1 µM); against Escherichia coli it was 6.72 µg/mL (≈ 11.6 µM).
Consider `Fc1ccc(Nc2c(-c3cnc4ccc(Br)cc4c3)nc3ccc(-c4ncc(-c5ccc(F)cc5)[nH]4)cn23)cc1`, for which the MIC was determined as 1.34 µg/mL (≈ 2.26 µM) in the test with Pseudomonas aeruginosa; 0.81 µg/mL (≈ 1.36 µM) against Klebsiella aerogenes; 0.63 µg/mL (≈ 1.06 µM) in the test on Staphylococcus aureus; 1.21 µg/mL (≈ 2.04 µM) against Enterococcus faecalis; 4.07 µg/mL (≈ 6.86 µM) in the test on Priestia megaterium; 1.05 µg/mL (≈ 1.77 µM) against Candida albicans. Besides, the MIC with Candida parapsilosis was 1.15 µg/mL (≈ 1.94 µM); with Aspergillus flavus, 0.72 µg/mL (≈ 1.21 µM); in the test with Nannizzia gypsea, 0.84 µg/mL (≈ 1.42 µM); in the test on Escherichia coli, 1.15 µg/mL (≈ 1.94 µM).
On to `Fc1ccc(Nc2c(-c3c[nH]c4ccc(Br)cc34)nc3ccc(-c4nc5ccc(F)cc5[nH]4)cn23)cc1`, for which the MIC with Pseudomonas aeruginosa was found to be 1.51 µg/mL (≈ 2.72 µM); against Klebsiella aerogenes it was 1.15 µg/mL (≈ 2.07 µM); with Staphylococcus aureus, 1.12 µg/mL (≈ 2.02 µM); in the test on Enterococcus faecalis, 1.36 µg/mL (≈ 2.45 µM); against Priestia megaterium, 1.43 µg/mL (≈ 2.57 µM); against Candida albicans, 11.3 µg/mL (≈ 20.4 µM). Moreover, the MIC against Candida parapsilosis was 10.4 µg/mL (≈ 18.7 µM); against Aspergillus flavus it was 12.2 µg/mL (≈ 22 µM); in the test with Nannizzia gypsea, 9.14 µg/mL (≈ 16.5 µM); in the test on Escherichia coli, 1.12 µg/mL (≈ 2.02 µM).
As for `Cc1ccc(-c2cnc(-c3ccc4nc(-c5cnc6ccc(Br)cc6c5)c(Nc5ccc(F)cc5)n4c3)[nH]2)cc1`, the MIC against Pseudomonas aeruginosa was 2.89 µg/mL (≈ 4.9 µM); against Klebsiella aerogenes it was 2.78 µg/mL (≈ 4.72 µM); against Staphylococcus aureus it was 1.95 µg/mL (≈ 3.31 µM); against Enterococcus faecalis it was 2.26 µg/mL (≈ 3.83 µM); with Priestia megaterium, 5.14 µg/mL (≈ 8.72 µM); against Candida albicans it was 13.1 µg/mL (≈ 22.3 µM). Further, the MIC with Candida parapsilosis turned out to be 12.6 µg/mL (≈ 21.3 µM); against Aspergillus flavus it was 12.6 µg/mL (≈ 21.4 µM); in the test on Nannizzia gypsea it was 11.5 µg/mL (≈ 19.5 µM); against Escherichia coli it was 3.42 µg/mL (≈ 5.8 µM).
For the compound `CC1(C)S[C@@H]2[C@H](NC(=O)[C@H](N)c3ccc(O)cc3)C(=O)N2[C@H]1C(=O)O` [AMOXICILLIN], the MIC against Pseudomonas aeruginosa amounted to 14.7 µg/mL (≈ 40.1 µM); with Klebsiella aerogenes, 3.45 µg/mL (≈ 9.44 µM); in the test on Staphylococcus aureus, 12.9 µg/mL (≈ 35.4 µM); against Enterococcus faecalis it was 1.62 µg/mL (≈ 4.43 µM); in the test on Priestia megaterium, 2.28 µg/mL (≈ 6.24 µM); against Escherichia coli, 15.3 µg/mL (≈ 41.9 µM).
Consider `C=CC1=C(C(=O)O)N2C(=O)[C@@H](NC(=O)/C(=N\OCC(=O)O)c3csc(N)n3)[C@H]2SC1` [CEFIXIME], for which the MIC was found to be 16.4 µg/mL (≈ 36.2 µM) against Pseudomonas aeruginosa; 27.1 µg/mL (≈ 59.8 µM) in the test with Klebsiella aerogenes; 34.6 µg/mL (≈ 76.4 µM) against Staphylococcus aureus; 28.6 µg/mL (≈ 63 µM) against Enterococcus faecalis; 126 µg/mL (≈ 279 µM) in the test on Priestia megaterium; 2.12 µg/mL (≈ 4.68 µM) in the test with Escherichia coli.
Regarding `OC(Cn1cncn1)(Cn1cncn1)c1ccc(F)cc1F` [FLUCONAZOLE], the MIC amounted to 2.11 µg/mL (≈ 6.89 µM) against Candida albicans, 4.35 µg/mL (≈ 14.2 µM) against Candida parapsilosis, 9.22 µg/mL (≈ 30.1 µM) with Aspergillus flavus and 6.57 µg/mL (≈ 21.5 µM) against Nannizzia gypsea.
